Drawing on ChEMBL document CHEMBL1157101, “A series of alpha-heterocyclic carboxaldehyde thiosemicarbazones inhibit topoisomerase IIalpha catalytic activity” (J Med Chem, 2010), this text covers IC50 and inhibition for 1 molecule.

Assay [1] has as its system A549. Put plainly: Antiproliferative activity against human A549 cells after 72 hrs by sulforhodamine B assay. The class given is functional, cell-based. The settings on record: A549, 72 h. In outline: (§1)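 Cells seeded and exposed in triplicate to graded compound concentrations for 72 h. Suspension cells read by MTT conversion to coloured product; adherent cells read by sulforhodamine B. IC50 (50% growth inhibition versus untreated control) derived by the Logit method.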
(In SRB staining, fixed cells bind dye roughly in proportion to their protein.)

Assay [2] in a line: Antiproliferative activity against human Rh30 cells after 72 hrs by sulforhodamine B assay. The class given is functional, cell-based. The settings on record: SJRH30, 72 h. In outline: as §1
For assay [3], the system named is HT-29. Nature of the assay: Cytotoxicity against human HT-29 cells after 72 hrs in presence of FeSO4. The class given is functional, cell-based.
Assay [4] addresses DNA topoisomerase 2-alpha (Homo sapiens, UniProt P11388). Put plainly: Inhibition of human topoisomerase 2alpha-mediated decatenation of kDNA at 25 uM.
In assay [5] the test system is Nucleic Acid. Put plainly: Inhibition of Fenton's reaction mediated DNA strand break in Escherichia coli pBR322 by gel electrophoresis. It counts as nucleic-acid assay. In outline: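 pBR322 (0.2 μg) incubated 30 min at room temperature in 13 mM Hepes pH 7.2 with 1 mM H2O2 and 10 μM FeSO4 plus compound. Run on 1% agarose containing 0.1 μg/mL ethidium bromide at 90 V for 60 min. Bands quantified; % supercoiled = 1.4SC/(L+OC+1.4SC)×100.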

Activity calls are given as the source filed them. The rule behind the calls is not given here.

Sequence of DNA topoisomerase 2-alpha (P11388 whole entry): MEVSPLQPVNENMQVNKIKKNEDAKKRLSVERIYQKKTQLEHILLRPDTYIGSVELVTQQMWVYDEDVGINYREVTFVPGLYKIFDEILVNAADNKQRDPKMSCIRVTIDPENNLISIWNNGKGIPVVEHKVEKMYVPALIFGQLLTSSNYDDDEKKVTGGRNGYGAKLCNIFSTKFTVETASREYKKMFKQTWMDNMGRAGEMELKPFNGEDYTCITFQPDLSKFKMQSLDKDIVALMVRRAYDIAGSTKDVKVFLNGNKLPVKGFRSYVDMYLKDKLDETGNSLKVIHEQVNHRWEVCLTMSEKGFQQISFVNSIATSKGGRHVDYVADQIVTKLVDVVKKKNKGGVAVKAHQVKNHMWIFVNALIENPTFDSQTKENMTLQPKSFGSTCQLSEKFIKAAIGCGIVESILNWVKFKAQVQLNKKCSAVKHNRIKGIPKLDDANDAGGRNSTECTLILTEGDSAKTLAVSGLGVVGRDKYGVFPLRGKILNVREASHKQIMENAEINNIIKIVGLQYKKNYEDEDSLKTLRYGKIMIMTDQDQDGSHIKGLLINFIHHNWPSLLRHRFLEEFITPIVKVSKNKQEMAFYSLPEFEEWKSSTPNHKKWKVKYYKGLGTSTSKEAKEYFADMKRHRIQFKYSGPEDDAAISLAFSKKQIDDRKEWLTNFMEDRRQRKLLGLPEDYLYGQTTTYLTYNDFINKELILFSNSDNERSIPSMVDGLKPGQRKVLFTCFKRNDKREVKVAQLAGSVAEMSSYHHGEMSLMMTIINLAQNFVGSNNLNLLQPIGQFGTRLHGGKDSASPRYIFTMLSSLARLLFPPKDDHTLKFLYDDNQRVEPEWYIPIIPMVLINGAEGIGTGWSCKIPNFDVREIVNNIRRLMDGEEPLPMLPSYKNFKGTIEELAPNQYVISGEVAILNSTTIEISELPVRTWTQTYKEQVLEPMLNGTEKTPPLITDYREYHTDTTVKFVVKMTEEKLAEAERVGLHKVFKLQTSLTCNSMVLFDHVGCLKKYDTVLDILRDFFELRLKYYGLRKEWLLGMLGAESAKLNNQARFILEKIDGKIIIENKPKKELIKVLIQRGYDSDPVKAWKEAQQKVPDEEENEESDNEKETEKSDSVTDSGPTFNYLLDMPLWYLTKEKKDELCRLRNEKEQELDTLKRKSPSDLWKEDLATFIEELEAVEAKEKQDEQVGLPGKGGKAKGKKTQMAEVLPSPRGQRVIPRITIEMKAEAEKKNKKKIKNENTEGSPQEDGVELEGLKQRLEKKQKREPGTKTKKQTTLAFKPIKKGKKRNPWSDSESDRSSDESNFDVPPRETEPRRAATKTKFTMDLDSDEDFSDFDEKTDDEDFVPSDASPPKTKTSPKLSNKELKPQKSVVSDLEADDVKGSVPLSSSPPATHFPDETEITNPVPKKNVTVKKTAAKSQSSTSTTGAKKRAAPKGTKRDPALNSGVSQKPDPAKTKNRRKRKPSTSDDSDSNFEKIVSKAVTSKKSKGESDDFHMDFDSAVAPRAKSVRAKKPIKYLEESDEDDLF

Regarding `CN(C)C(=S)N/N=C/c1ccc2ccccc2n1`, the IC50 in assay [1] came to 450 nM; in assay [2], 2 nM. Moreover, the inhibition result in assay [3] and in assay [4] was “Active” throughout. Moreover, the inhibition entry in assay [5] is “Dose-dependent effect”.

Broadly, the IC50 is the point on the concentration scale where inhibition reaches its midpoint.
